Here are results for 17 molecules from ChEMBL document CHEMBL4837197, “A novel Hsp70 inhibitor specifically targeting the cancer-related Hsp70-Bim protein-protein interaction” (Eur J Med Chem, 2021).

Each structure is given as a SMILES string. The source made the active and inactive calls. The rule behind the calls is not given here.

Experiment [1] has as its target Apoptosis regulator Bcl-2 (Homo sapiens, UniProt P10415). Description: Inhibition of FAM-Bim peptide binding to human Bcl-2 (2 to 206) measured after 30 mins by fluorescence polarization assay. In a few lines: (§1)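 Fluorescence polarization competition. Serial dilutions of compound added to protein–probe mixture in buffer containing 0.02% sodium azide, incubated 30 min, then polarization read. Control values subtracted. IC50 from the competitive inhibition curve of polarization versus compound concentration.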

Experiment [2] is described as follows: Inhibition of FAM-Bim peptide binding to human Hsp70 NBD (1 to 383) measured after 30 mins by fluorescence polarization assay. In a few lines: as §1
Background: In fluorescence polarisation assays a small probe gives low polarisation when free and higher when bound to something large.

Experiment [3] has as its system BV-173. Description: Induction of apoptosis in human BV-173 cells transfected with Bim shRNA at 3 uM by AnnexinV staining method. The experiment is classed as functional, cell-based. Put shortly:
(§2)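 Stable clones of BV173 carrying non-silencing, Hsp70 or Bim shRNA, treated at 3 µM for 48 h. Apoptosis scored by Annexin V-FITC staining and flow cytometry. n = 3 independent samples, mean ± s.e.m.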

Experiment [4] relates to BV-173. In words: Inhibition of Hsp70/Bag3 protein protein interaction in human BV-173 cell lysate at 1 to 5 uM by co-IP/Western blot analysis. It counts as subcellular. Conditions: dose 1-5 µM. Put shortly:
(§3)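 BV173 cells treated at 0, 1, 3 and 5 µM. Immunoprecipitated with sepharose beads for 2 h at 4 °C. Hsp70, Bim and Bag3 probed by Western blot with β-actin as loading control.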
On the technique in general: A western blot detects proteins with antibodies after separation by electrophoresis.

Experiment [5] concerns BV-173. Description: Induction of apoptosis in human BV-173 cells transfected with Hsp70 shRNA at 3 uM by AnnexinV staining method. It counts as functional, cell-based. Put shortly:
as §2

Experiment [6] concerns BV-173. Description: Induction of apoptosis in human BV-173 cells transfected with Bim shRNA assessed as cleaved PARP at 3 uM by Western blot analysis. It counts as functional, cell-based. Put shortly: (§4)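 Stable non-silencing, Hsp70 or Bim shRNA BV173 clones treated at 3 µM. Lysed in RIPA with protease/phosphatase inhibitors, 150–250 µg protein resolved by SDS-PAGE, and PARP cleavage detected by immunoblot. n = 3 independent samples.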

The test system of experiment [7] is BV-173. Description: Inhibition of Hsp70/Bim protein protein interaction in human BV-173 cells assessed as decrease in Akt phosphorylation at 3 uM by Western blot analysis. The experiment is classed as cell-based. Put shortly: (§5)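 BV173 and KCL22 cells treated at 3 µM, with DMSO as vehicle. Lysed in RIPA with protease/phosphatase inhibitor for 30 min on ice and protein measured by BCA. 150–250 µg resolved by SDS-PAGE and blotted for AKT, pAKT, Raf-1 and pRaf-1, with β-actin loading control.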

Experiment [8] can be described thus: Binding affinity to human Hsp70 NBD (1 to 383) assessed as dissociation constant measured by isothermal titration calorimetry assay. Put shortly:
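ITC: binding isotherms integrated to give enthalpy change against ligand molar ratio, fitted with a one-set-of-sites model. Kd taken from the slope of the central linear part of the fractional saturation curve. Three independent experiments.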

Experiment [9] concerns BV-173. In words: Induction of apoptosis in human BV-173 cells transfected with Hsp70 shRNA assessed as cleaved PARP at 3 uM by Western blot analysis. The experiment is classed as functional, cell-based. In a few lines:
as §4

Experiment [10] concerns BV-173. Description: Inhibition of Hsp70/Bim protein protein interaction in human BV-173 cells assessed as decrease in Raf-1 phosphorylation at 3 uM by Western blot analysis. It counts as cell-based. In a few lines: as §5
The test system of experiment [11] is BV-173. In words: Induction of apoptosis in human BV-173 cells by AnnexinV-FITC/PI staining based flow cytometric analysis. The experiment is classed as functional, cell-based. Put shortly:
(§6)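 Cells treated with inhibitor for 48 h (DMSO stocks diluted in medium), washed in PBS with 1% bovine calf serum, stained with FITC–Annexin V (1:40) for 10 min in the dark at room temperature, and analysed by flow cytometry. EC50 is the concentration giving 50% apoptosis. Culture conditions: BV173 and KCL22 in RPMI 1640, HEK293 in DMEM, BaF3 in RPMI 1640 with 10 ng/ml mouse IL-3, all with 10% FBS at 37 °C, 5% CO2.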
(In general: In flow cytometry, cells or beads pass a laser one at a time.)

Experiment [12] concerns HEK293. In words: Induction of apoptosis in human HEK293 cells by AnnexinV-FITC/PI staining based flow cytometric analysis. It counts as cell-based. Put shortly: as §6
Experiment [13] deals with BV-173. Description: Inhibition of Hsp70/Bim protein protein interaction in human BV-173 cells assessed as decrease in Raf-1 expression at 3 uM by Western blot analysis. The experiment is classed as cell-based. Put shortly: as §5
Experiment [14] concerns KCL-22. In words: Inhibition of Hsp70/Bim protein protein interaction in human KCL-22 cells assessed as decrease in Akt expression at 3 uM by Western blot analysis. The experiment is classed as cell-based. In a few lines:
as §5

The target of experiment [15] is Stress-70 protein, mitochondrial (Homo sapiens) (UniProt P38646). Description: Competitive binding affinity to Mortalin in human BV-173 cell lysate up to 10 uM by pull-down/Western blot analysis. It counts as subcellular. Conditions: dose microM <=10. In a few lines:
(§7)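 BV173 cell lysate incubated with biotin-clickable affinity probe, with or without competitor. Probe-bound proteins pulled down on streptavidin/avidin agarose after click reaction. Beads washed with 0.1% SDS and PBS, boiled 15 min in SDS loading buffer. Hsp70, Hsc70 and Mortalin detected by Western blot.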

For experiment [16], the system named is KCL-22. In words: Inhibition of Hsp70/Bim protein protein interaction in human KCL-22 cells assessed as decrease in Raf-1 expression at 3 uM by Western blot analysis. The experiment is classed as cell-based. In a few lines: as §5
Experiment [17] concerns BV-173. Description: Inhibition of Hsp70/Bim protein protein interaction in human BV-173 cells assessed as decrease in Akt expression at 3 uM by Western blot analysis. It counts as cell-based. In a few lines: as §5
For experiment [18], the species on record is Homo sapiens. Description: Inhibition of BimBH3-stimulated human HSP70 ATPase activity.
For experiment [19], the system named is BaF3. In words: Induction of apoptosis in mouse BaF3 cells by AnnexinV-FITC/PI staining based flow cytometric analysis. The experiment is classed as cell-based. In a few lines: as §6
Experiment [20] deals with BV-173. Description: Competitive binding affinity to HSP70 in human BV-173 cell lysate by pull-down/Western blot analysis. The experiment is classed as subcellular. Put shortly: as §7
Experiment [21] deals with KCL-22. Description: Inhibition of Hsp70/Bim protein protein interaction in human KCL-22 cells assessed as decrease in Raf-1 phosphorylation at 3 uM by Western blot analysis. The experiment is classed as cell-based. In a few lines: as §5
Experiment [22] has as its system BV-173. Description: Inhibition of Hsp70/Bim protein protein interaction in human BV-173 cell lysate at 1 to 5 uM by co-IP/Western blot analysis. It counts as subcellular. Conditions: dose 1-5 µM. Put shortly:
as §3

The target of experiment [23] is Heat shock cognate 71 kDa protein (Homo sapiens) (UniProt P11142). In words: Competitive binding affinity to Hsc70 in human BV-173 cell lysate up to 10 uM by pull-down/Western blot analysis. It counts as subcellular. The following applies: dose microM <=10. In a few lines:
as §7

The subject of experiment [24] is KCL-22. In words: Induction of apoptosis in human KCL-22 cells by AnnexinV-FITC/PI staining based flow cytometric analysis. It counts as functional, cell-based. In a few lines:
as §6

The subject of experiment [25] is KCL-22. In words: Inhibition of Hsp70/Bim protein protein interaction in human KCL-22 cells assessed as decrease in Akt phosphorylation at 3 uM by Western blot analysis. The experiment is classed as cell-based. In a few lines:
as §5

Sequence of Apoptosis regulator Bcl-2 (P10415 whole entry): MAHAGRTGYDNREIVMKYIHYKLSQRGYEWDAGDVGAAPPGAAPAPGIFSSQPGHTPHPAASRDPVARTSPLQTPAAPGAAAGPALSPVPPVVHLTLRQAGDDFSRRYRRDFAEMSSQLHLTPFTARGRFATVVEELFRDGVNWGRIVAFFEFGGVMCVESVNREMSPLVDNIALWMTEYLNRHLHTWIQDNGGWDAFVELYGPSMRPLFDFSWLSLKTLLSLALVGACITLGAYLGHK
Sequence of Stress-70 protein, mitochondrial (Homo sapiens) (P38646 whole entry): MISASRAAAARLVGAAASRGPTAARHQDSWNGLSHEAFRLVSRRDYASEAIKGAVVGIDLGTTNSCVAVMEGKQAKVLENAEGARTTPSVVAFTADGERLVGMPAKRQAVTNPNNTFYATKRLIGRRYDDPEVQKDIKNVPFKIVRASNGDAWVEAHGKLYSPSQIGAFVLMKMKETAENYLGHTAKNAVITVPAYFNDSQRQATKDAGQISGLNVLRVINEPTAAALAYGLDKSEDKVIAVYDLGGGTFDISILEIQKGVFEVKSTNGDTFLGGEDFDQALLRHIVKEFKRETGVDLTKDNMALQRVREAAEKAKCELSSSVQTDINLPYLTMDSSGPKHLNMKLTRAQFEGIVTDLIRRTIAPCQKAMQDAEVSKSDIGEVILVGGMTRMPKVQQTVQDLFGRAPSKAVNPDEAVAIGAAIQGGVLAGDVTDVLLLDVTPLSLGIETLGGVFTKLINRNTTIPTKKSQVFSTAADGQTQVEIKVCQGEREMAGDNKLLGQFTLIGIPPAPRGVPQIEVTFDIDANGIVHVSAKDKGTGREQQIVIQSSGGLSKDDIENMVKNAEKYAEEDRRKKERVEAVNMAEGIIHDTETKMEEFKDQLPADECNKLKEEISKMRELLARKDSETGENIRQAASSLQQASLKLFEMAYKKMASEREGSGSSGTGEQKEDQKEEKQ
Sequence of Heat shock cognate 71 kDa protein (Homo sapiens) (P11142 2-646 limits assumed): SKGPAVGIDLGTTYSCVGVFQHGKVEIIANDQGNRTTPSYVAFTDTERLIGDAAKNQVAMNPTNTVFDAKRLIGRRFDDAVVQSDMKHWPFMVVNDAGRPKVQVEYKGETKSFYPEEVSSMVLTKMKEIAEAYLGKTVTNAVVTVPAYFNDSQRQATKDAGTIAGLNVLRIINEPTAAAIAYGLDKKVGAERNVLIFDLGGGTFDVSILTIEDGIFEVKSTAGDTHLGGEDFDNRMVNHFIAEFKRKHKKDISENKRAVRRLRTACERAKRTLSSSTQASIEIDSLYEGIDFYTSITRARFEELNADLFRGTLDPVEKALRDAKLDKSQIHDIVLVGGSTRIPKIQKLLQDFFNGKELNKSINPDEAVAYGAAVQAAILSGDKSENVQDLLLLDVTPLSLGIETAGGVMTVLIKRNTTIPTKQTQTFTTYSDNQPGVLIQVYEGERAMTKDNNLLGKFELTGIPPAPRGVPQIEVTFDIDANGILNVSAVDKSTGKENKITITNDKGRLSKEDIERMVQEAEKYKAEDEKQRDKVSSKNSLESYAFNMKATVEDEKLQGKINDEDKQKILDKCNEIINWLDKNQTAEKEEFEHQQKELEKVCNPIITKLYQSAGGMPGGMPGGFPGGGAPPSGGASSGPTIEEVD

Consider `N#CC1=C(C#N)c2ccc(SC3CCCC3)c3cccc(c23)C1=O`, for which the IC50 came to 8.4 µM in experiment [1] and 3.2 µM in experiment [2].
For `N#CC1=C(C#N)c2ccc(Sc3ccc(Br)cc3)c3cccc(c23)C1=O` the same measures were 0.7 µM and 2.5 µM.
On to `N#CC1=C(NCCN2CCOCC2)c2ccc(SC3CCCCC3)c3cccc(c23)C1=O`, for which the result in experiment [3], in [5], in [6], in [9], in [15] and in [23] was Active. For the same molecule, the inhibition result in [4] was “inactive”. The inhibition entry in experiment [7], in [10], in experiment [13], in experiment [14], in [16] and in experiment [17] was “Active” in each case. Also, the inhibition result in experiment [18], in [21], in experiment [22] and in experiment [25] was “Active” each time. For the same molecule, the Kd in experiment [8] is 960 nM. In addition, the EC50 is 1400 nM in experiment [11], above 15 µM in [12], above 15 µM in experiment [19] and 2600 nM in [24]. Moreover, the IC50 in experiment [1] was 18.7 µM; in experiment [2], 0.45 µM. Besides, the Activity entry in experiment [20] was “Dose-Dependent Effect”.
As for `CC(C)c1ccc(Sc2ccc3c4c(cccc24)C(=O)C(C#N)=C3C#N)cc1`, the concentration for half-maximal inhibition (IC50) in [1] came out at 2.8 µM; in [2] it was 4.4 µM.
Take `N#CC1=C(NCc2ccccc2)c2ccc(SC3CCCCC3)c3cccc(c23)C1=O`: the figures for the IC50 in experiment [1] and in [2] were 5.2 µM and 10.5 µM, respectively.
As for `N#CC1=C(NCCO)c2ccc(SC3CCCCC3)c3cccc(c23)C1=O`, the IC50 in experiment [1] came out at 9.6 µM; in experiment [2] it was 0.81 µM.
In the same order, the values of `N#CC1=C(NCCC(N)=O)c2ccc(SC3CCCCC3)c3cccc(c23)C1=O` are 13.5 µM and 1 µM.
For `N#CC1=C(C#N)c2ccc(Sc3ccccc3)c3cccc(c23)C1=O` the same measures were 1.8 µM and 7.7 µM.
In the same order, the values of `N#CC1=C(C#N)c2ccc(NCCO)c3cccc(c23)C1=O` are above 20 µM and 15.2 µM.
On to `N#CC1=C(C#N)c2ccc(SC3CCCCC3)c3cccc(c23)C1=O`, for which the IC50 in experiment [1] is 8.6 µM; in [2], 1.7 µM.
In the same order, the values of `N#CC1=C(NCC2CCCCC2)c2ccc(SC3CCCCC3)c3cccc(c23)C1=O` are 4.8 µM and 8.4 µM.
For `CCCCNC1=C(C#N)C(=O)c2cccc3c(SC4CCCCC4)ccc1c23` the same measures were 16 µM and 13.2 µM.
For the molecule `N#CC1=C(C#N)c2ccc(NCc3ccccc3)c3cccc(c23)C1=O`, the IC50 turned out to be 14.8 µM in experiment [1] and 18.5 µM in [2].
For the molecule `N#CC1=C(C#N)c2ccc(NC3CCCCC3)c3cccc(c23)C1=O`, the IC50 in experiment [1] and in experiment [2] was above 20 µM throughout.
In experiment [2], `CC1(C)CCC(CN2CCN(c3ccc(C(=O)NS(=O)(=O)c4ccc(NCC5CCOCC5)c([N+](=O)[O-])c4)c(Oc4cnc5[nH]ccc5c4)c3)CC2)=C(c2ccc(Cl)cc2)C1` [VENETOCLAX] gave an IC50 above 20 µM.
For `COc1ccc(Sc2ccc3c4c(cccc24)C(=O)C(C#N)=C3C#N)cc1`, the IC50 in experiment [1] came to 6.1 µM; in experiment [2], 4.5 µM.
With `N#CC1=C(C#N)c2ccc(N3CCSCC3)c3cccc(c23)C1=O`, the 50% inhibitory concentration (IC50) is 0.8 µM in experiment [1] and above 20 µM in [2].

The term IC50 denotes the concentration that inhibits the measured activity by half. For orientation: Kd means a measure of binding affinity in units of concentration. As a reminder, the EC50 is the concentration that produces a half-maximal response.
